The compounds below were run on S49 (assay: In vitro biological activity against accumulation of cAMP in S49 cells as relative activity expressed as ratio of KA for isoproterenol to KA for the compound).
Format: functional, Mus musculus
In short: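 Wild-type S-49 mouse lymphoma cells resuspended at 2–2.5 × 10^6/mL in DME (13.3 g/L), 20 mM Hepes pH 7.4, 0.1% BSA. Preincubated 10 min at 37 °C without drug, then 6 min with compound; stopped on ice, pellets boiled, cAMP measured by competitive binding. K_A taken from cAMP vs log concentration; ratio uses isoproterenol K_A run at the same time. Each K_A averages ≥3 determinations, each in triplicate.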

Row | Compound | Relative activity
1 | CC(CCCCC(=O)Nc1ccccc1C(F)(F)F)NCC(O)c1ccc(O)c(O)c1.Cl (stereo unspecified) | 0.00025
2 | CC(CCCCC(=O)NC1CCCCC1)NCC(O)c1ccc(O)c(O)c1.Cl (stereo unspecified) | 0.17
3 | Cc1ccc(NC(=O)CCC(C)NCC(O)c2ccc(O)c(O)c2)cc1.Cl (stereo unspecified) | 0.71
4 | CC(CCCCC(=O)O)NCC(O)c1ccc(O)c(O)c1 (stereo unspecified) | 0.00097
5 | Cc1ccc(NC(=O)CCCCCC(C)NCC(O)c2ccc(O)c(O)c2)cc1.Cl (stereo unspecified) | 0.11
6 | CC(CCCC(=O)O)NCC(O)c1ccc(O)c(O)c1 (stereo unspecified) | 0.00068
7 | Cc1ccc(NC(=O)CCCC(C)NCC(O)c2ccc(O)c(O)c2)cc1.Cl (stereo unspecified) | 0.36
8 | CC(CCCCC(=O)Nc1cccc(C(F)(F)F)c1)NCC(O)c1ccc(O)c(O)c1.Cl (stereo unspecified) | 0.98
9 | Cc1ccc(N(C)C(=O)CCCCC(C)NCC(O)c2ccc(O)c(O)c2)cc1.Cl (stereo unspecified) | 73
10 | CC(CCCCCC(=O)O)NCC(O)c1ccc(O)c(O)c1 (stereo unspecified) | 0.00083
11 | Cc1ccc(NC(=O)CCCCC(C)NCC(O)c2ccc(O)c(O)c2)cc1.Cl (stereo unspecified) | 54
12 | COc1ccc(NC(=O)CCCCC(C)NCC(O)c2ccc(O)c(O)c2)cc1.Cl (stereo unspecified) | 3.1
13 | CC(CCC(=O)O)NCC(O)c1ccc(O)c(O)c1 (stereo unspecified) | 0.00016
14 | CC(CCCCC(=O)Nc1ccc(C(F)(F)F)cc1)NCC(O)c1ccc(O)c(O)c1.Cl (stereo unspecified) | 11000
15 | CCCCc1ccc(NC(=O)CCCCC(C)NCC(O)c2ccc(O)c(O)c2)cc1.Cl (stereo unspecified) | 3200
16 | CCCCNC(=O)CCCCC(C)NCC(O)c1ccc(O)c(O)c1.Cl (stereo unspecified) | 0.25

Reference: ChEMBL document CHEMBL1122508, “Conjugates of catecholamines. 1. N-alkyl-functionalized carboxylic acid congeners and amides related to isoproterenol” (1983)
